This is an account of results in ChEMBL document CHEMBL3808332, “Identification of novel aminopiperidine derivatives for antibacterial activity against Gram-positive bacteria” (Bioorg Med Chem Lett, 2016).

SMILES strings stand for the structures. Converted amounts (≈) assume the structure as drawn.

The subject of series [1] is Enterococcus faecium. Description: Antibacterial activity against vancomycin-resistant Enterococcus faecium infected in po dosed immunosuppressed mouse model assessed as inhibition of systemic infection administered bid for 3 days. Type of series: functional. Particulars: 72 h. In a few lines:
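Immunosuppressed mice (n = 6/group) received a systemic ip infection with a standard vancomycin-resistant E. faecium strain at 1 × 10⁹ CFU per mouse. Dosing was oral, BID, for 3 days. ED50 and 95% CI came from probit analysis of day-7 survival.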

For series [2], the system named is Staphylococcus aureus. Put plainly: Antibacterial activity against methicillin-resistant Staphylococcus aureus infected in po dosed mouse model assessed as inhibition of systemic infection administered bid for 3 days. Type of series: functional. The following applies: 72 h. In a few lines:
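Normal mice (n = 6/group) given a systemic ip challenge with a standard MRSA strain at 2 × 10⁸ CFU per mouse. Oral treatment twice daily for 3 days. Survival was scored at day 7, and ED50 with 95% CI was derived by probit analysis.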

The next series concerns Enterococcus faecalis. Description: Antibacterial activity against vancomycin-resistant Enterococcus faecalis after 24 hrs by microdilution method. Type of series: functional. Background: Broth dilution looks for growth in wells or tubes with falling amounts of substance.
The subject of series [3] is Staphylococcus aureus. Description: Antibacterial activity against methicillin-resistant Staphylococcus aureus after 24 hrs by microdilution method. In kind it is functional.
In series [4] the test system is Enterococcus faecium. Put plainly: Antibacterial activity against vancomycin-resistant Enterococcus faecium after 24 hrs by microdilution method. In kind it is functional.
For series [5], the system named is Streptococcus pneumoniae. Put plainly: Antibacterial activity against Penicillin-resistant Streptococcus pneumoniae yonsei 15 infected in po dosed immunosuppressed mouse model assessed as inhibition of pulmonary infection administered bid for 3 days. Type of series: functional. The following applies: yonsei 15, po, 72 h. Put shortly: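 Lung infection in immunosuppressed mice (n = 6/group) by intranasal inoculation with penicillin-resistant S. pneumoniae Yonsei15 at 1 × 10⁶ CFU per mouse. Treatment was oral, twice daily for 3 days. Day-7 survival was analysed by probit to give ED50 and 95% CI.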

The next series deals with Escherichia coli. Description: Antibacterial activity against Escherichia coli after 24 hrs by microdilution method. In kind it is functional.
Series [6] has as its system Streptococcus pneumoniae. Description: Antibacterial activity against Penicillin-resistant Streptococcus pneumoniae after 24 hrs by microdilution method. In kind it is functional.
For another series, the system named is Pseudomonas aeruginosa. Put plainly: Antibacterial activity against Pseudomonas aeruginosa after 24 hrs by microdilution method. In kind it is functional.
For series [7], the target named is T1, Peptide deformylase (Staphylococcus aureus) (UniProt P68826).
T1 sequence (whole entry): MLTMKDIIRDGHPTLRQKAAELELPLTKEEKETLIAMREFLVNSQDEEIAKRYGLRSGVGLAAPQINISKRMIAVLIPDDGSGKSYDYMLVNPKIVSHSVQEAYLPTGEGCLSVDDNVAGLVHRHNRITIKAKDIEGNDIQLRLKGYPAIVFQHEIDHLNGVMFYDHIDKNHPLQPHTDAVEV
Description: Inhibition of Staphylococcus aureus PDF using formyl-methionine-alanine-serine as substrate assessed as increase in NADH levels at 10 nM by microtiter ELISA. (In an ELISA, binding on a coated surface is turned into a signal by an enzyme label.)

A short description of series [8]: Tmax in iv/po dosed mouse plasma by LC-MS/MS analysis. Type of series: ADME, organism-based. In a few lines:
(§1)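 Mice, n = 3–5 per group, given the compound intravenously and orally. Plasma pharmacokinetic parameters were derived: total plasma clearance, steady-state volume of distribution, apparent terminal elimination half-life, Tmax after oral dosing, and absolute oral bioavailability (%F).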

Series [9] addresses T1, Peptide deformylase (Staphylococcus aureus). Put plainly: Inhibition of Staphylococcus aureus PDF using formyl-methionine-alanine-serine as substrate assessed as increase in NADH levels at 3 nM by microtiter ELISA.
The next series concerns the target T2, Peptide deformylase (Staphylococcus aureus, UniProt P68826).
T2 sequence (P68826 whole entry): T1 sequence (whole entry)
Put plainly: Inhibition of Staphylococcus aureus PDF using formyl-methionine-alanine-serine as substrate assessed as increase in NADH levels by microtiter ELISA.

A short description of series [10]: Plasma clearance in iv/po dosed mouse by LC-MS/MS analysis. In kind it is ADME, organism-based. In a few lines:
as §1

For series [11], the target named is T1, Peptide deformylase (Staphylococcus aureus). Put plainly: Inhibition of Staphylococcus aureus PDF using formyl-methionine-alanine-serine as substrate assessed as increase in NADH levels at 30 nM by microtiter ELISA.
Series [12] in a line: Apparent terminal half life in iv/po dosed mouse plasma by LC-MS/MS analysis. The following applies: read-out: betat1/2(app) (converted). In kind it is ADME, organism-based. Put shortly: as §1
Series [13] addresses T1, Peptide deformylase (Staphylococcus aureus). Put plainly: Inhibition of Staphylococcus aureus PDF using formyl-methionine-alanine-serine as substrate assessed as increase in NADH levels at 100 nM by microtiter ELISA.
The nature of series [14]: Apparent oral bioavailability in mouse plasma by LC-MS/MS analysis. In kind it is ADME, organism-based. Put shortly: as §1
A short description of series [15]: Volume of distribution at steady state in iv/po dosed mouse plasma by LC-MS/MS analysis. In kind it is ADME, organism-based. Particulars: read-out: Vdss. In a few lines: as §1

As usually defined, the ED50 is the midpoint of the dose-response relation. A word on the MIC: it is the lowest concentration that inhibits growth of the organism. The low end stands for inhibition by little substance, the high end for a need for much substance. In the case of `CC(=O)NC[C@H]1CN(c2ccc(N3CCOCC3)c(F)c2)C(=O)O1` [LINEZOLID], the results for the ED50 in the series with Enterococcus faecium [1], in the series on Staphylococcus aureus [2] and in the series with Streptococcus pneumoniae [5] were 11.4 mg/kg, 5 mg/kg and 1.5 mg/kg, respectively. Besides, the MIC in the series on Enterococcus faecalis was 0.8 µg/mL (≈ 2.37 µM); in the series on Staphylococcus aureus [3] it was 1.6 µg/mL (≈ 4.74 µM); with Enterococcus faecium [4], 1.6 µg/mL (≈ 4.74 µM); in the series on Escherichia coli it was over 50 µg/mL; against Streptococcus pneumoniae [6], 0.8 µg/mL (≈ 2.37 µM); against Pseudomonas aeruginosa, over 50 µg/mL.

The term inhibition denotes the change of the read-out against control, counted positive when it falls. The term Tmax denotes the time from dosing to the highest level. Usually IC50 stands for the concentration that inhibits the measured activity by half. Usually bioavailability stands for the share of a dose that reaches the circulation, judged against a reference dose that is usually intravenous. `CC(C)(C)[C@H](NC(=O)[C@H](CC1CCCC1)CN(O)C=O)C(=O)N1CCC(NCc2cc(F)c(F)cc2F)CC1`: the ED50 in the series with Enterococcus faecium [1] was 13.3 mg/kg; with Staphylococcus aureus [2] it was 16.6 mg/kg; in the series on Streptococcus pneumoniae [5], 3 mg/kg. Also, the MIC in the series with Enterococcus faecalis worked out at 0.8 µg/mL (≈ 1.44 µM); in the series on Staphylococcus aureus [3], 1.6 µg/mL (≈ 2.88 µM); against Enterococcus faecium [4], 0.8 µg/mL (≈ 1.44 µM); in the series with Streptococcus pneumoniae [6] it was 0.4 µg/mL (≈ 0.721 µM). In addition, the inhibition was 20% in [7], -3% in [9], 51% in series [11] and 78% in series [13]. For the same molecule, in series [8], the Tmax amounted to 30 min. The IC50 at Peptide deformylase was found to be 30 nM. The molecule further had a clearance in series [10] of 19 mL/min/kg. The half-life in series [12] is 63 min. Moreover, the bioavailability in series [14] is 95.8%. Also, in series [15], the Vd amounted to 1.71 L/kg.
